Test results reported in ChEMBL document CHEMBL1629542, “Epigallocatechin gallate inactivates clinical isolates of herpes simplex virus” (Antimicrob Agents Chemother, 2008).

How the values were obtained:
Human alphaherpesvirus 2 = assay: Antiviral activity against Human herpesvirus 2 strain 333 infected in African green monkey CV1 cells assessed as log reduction in viral titer at 100 uM; type: functional, CV-1
Summary of the method: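 Lab strain HSV-2 333 was grown and titrated either in CV-1 cells or in Vero cells. Virus was incubated with 100 μM EGCG for 60 min, then titrated as tenfold dilutions for 5 days at 37°C with CPE scoring. Reed-Muench TCID50 of treated versus control virus gave the titer decrease. Mean of three experiments.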

Human alphaherpesvirus 1 = assay: Antiviral activity against Human herpesvirus 1 F1 infected in African green monkey Vero cells assessed as log reduction in viral titer at 100 uM

Row | SMILES | FC (Human alphaherpesvirus 2) | FC (Human alphaherpesvirus 1)
1 | O=C(O[C@@H]1Cc2c(O)cc(O)cc2O[C@@H]1c1ccc(O)c(O)c1)c1cc(O)c(O)c(O)c1 [EPICATECHIN GALLATE] | >=1 | 
2 | O=C(O[C@@H]1Cc2c(O)cc(O)cc2O[C@H]1c1cc(O)c(O)c(O)c1)c1cc(O)c(O)c(O)c1 [GALLOCATECHIN GALLATE] | 4 | 3.5
